Measurements reported in ChEMBL document CHEMBL4359914, “Design, synthesis and biological evaluation of stereo- and regioisomers of amino aryl esters as multidrug resistance (MDR) reversers” (Eur J Med Chem, 2019).

What was measured:
[1] = Stability of compound in human plasma assessed as half life at 1 uM incubated for 120 min by LC-MS/MS analysis; format: ADME, cell-free
Method in brief: (§1)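 Analyte added to PBS or human plasma (healthy volunteer, stored at -80 °C) to 1 μM; incubated at 37 °C for 0, 30, 60 and 120 min, triplicate per time point. Internal standard solution added, centrifuged, supernatant dried under nitrogen and redissolved. Analyte quantified by LC-MS/MS in MRM mode; half-life derived from decay rate k.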

[2] = target: T1, ATP-dependent translocase ABCB1 (Homo sapiens, UniProt P08183); assay: Inhibition of MDR1 (unknown origin) expressed in MDCK-MDR1 cells assessed as decrease in ATP consumption incubated for 2 hrs by ATPlite luminescence assay; format: cell-based; conditions: mdck-mdr1, 2 h
T1 sequence (P08183 whole entry): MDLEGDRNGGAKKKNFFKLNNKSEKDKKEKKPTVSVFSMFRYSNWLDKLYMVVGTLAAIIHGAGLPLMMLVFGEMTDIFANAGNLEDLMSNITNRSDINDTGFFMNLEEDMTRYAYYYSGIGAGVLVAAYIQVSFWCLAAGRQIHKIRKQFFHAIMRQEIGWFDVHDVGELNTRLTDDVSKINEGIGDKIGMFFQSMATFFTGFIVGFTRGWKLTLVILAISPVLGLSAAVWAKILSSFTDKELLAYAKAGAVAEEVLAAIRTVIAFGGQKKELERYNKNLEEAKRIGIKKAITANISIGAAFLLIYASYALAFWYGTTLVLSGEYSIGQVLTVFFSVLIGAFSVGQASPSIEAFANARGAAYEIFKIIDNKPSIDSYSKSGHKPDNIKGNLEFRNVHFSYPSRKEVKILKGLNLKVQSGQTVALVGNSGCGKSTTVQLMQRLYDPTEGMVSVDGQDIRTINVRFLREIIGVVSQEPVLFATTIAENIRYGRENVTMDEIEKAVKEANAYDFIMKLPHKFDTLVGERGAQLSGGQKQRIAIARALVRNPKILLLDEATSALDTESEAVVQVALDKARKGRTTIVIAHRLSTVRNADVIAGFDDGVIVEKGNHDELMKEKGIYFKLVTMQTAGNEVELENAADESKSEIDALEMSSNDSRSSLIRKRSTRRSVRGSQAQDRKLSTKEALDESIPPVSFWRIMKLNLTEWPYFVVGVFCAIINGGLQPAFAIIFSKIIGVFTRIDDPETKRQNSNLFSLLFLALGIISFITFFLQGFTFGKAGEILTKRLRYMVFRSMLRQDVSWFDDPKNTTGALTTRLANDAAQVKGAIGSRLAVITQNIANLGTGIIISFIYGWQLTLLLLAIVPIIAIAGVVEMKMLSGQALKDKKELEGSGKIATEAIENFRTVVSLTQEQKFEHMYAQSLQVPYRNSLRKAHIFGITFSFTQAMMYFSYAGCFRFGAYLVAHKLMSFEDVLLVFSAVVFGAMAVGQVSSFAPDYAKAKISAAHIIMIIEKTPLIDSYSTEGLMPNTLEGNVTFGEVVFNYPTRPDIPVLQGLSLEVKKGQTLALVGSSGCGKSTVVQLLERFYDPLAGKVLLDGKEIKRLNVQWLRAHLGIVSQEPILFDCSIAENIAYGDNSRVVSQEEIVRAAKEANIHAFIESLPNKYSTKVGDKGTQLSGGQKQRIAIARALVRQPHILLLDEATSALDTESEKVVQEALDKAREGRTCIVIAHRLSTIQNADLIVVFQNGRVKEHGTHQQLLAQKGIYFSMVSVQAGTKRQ

[3] = target: T1, ATP-dependent translocase ABCB1; assay: Inhibition of P-gp in human K562/DOX cells assessed as drug level causing maximum increase in nuclear pirarubicin concentration incubated for 30 mins by fluorescence based assay relative to control; format: cell-based; conditions: 0.5 h
[4] = Chemical stability of compound assessed as half life in PBS at 1 uM incubated 120 mins by LC-MS/MS analysis; format: physicochemical; method in brief: as §1
[5] = target: T1, ATP-dependent translocase ABCB1; assay: Inhibition of P-gp in human K562/DOX cells assessed as drug level causing 50% increase in nuclear pirarubicin concentration incubated for 30 mins by fluorescence based assay; format: cell-based; conditions: read-out: I0.5
[6] = target: T2, Broad substrate specificity ATP-binding cassette transporter ABCG2 (Homo sapiens, UniProt Q9UNQ0); assay: Inhibition of BCRP (unknown origin) expressed in MDCK cells assessed as increase in Hoechst 33342 accumulation incubated for 30 mins by Hoechst 33342 dye based fluorescence assay; format: cell-based; conditions: read-out: EC50
T2 sequence (Q9UNQ0 whole entry): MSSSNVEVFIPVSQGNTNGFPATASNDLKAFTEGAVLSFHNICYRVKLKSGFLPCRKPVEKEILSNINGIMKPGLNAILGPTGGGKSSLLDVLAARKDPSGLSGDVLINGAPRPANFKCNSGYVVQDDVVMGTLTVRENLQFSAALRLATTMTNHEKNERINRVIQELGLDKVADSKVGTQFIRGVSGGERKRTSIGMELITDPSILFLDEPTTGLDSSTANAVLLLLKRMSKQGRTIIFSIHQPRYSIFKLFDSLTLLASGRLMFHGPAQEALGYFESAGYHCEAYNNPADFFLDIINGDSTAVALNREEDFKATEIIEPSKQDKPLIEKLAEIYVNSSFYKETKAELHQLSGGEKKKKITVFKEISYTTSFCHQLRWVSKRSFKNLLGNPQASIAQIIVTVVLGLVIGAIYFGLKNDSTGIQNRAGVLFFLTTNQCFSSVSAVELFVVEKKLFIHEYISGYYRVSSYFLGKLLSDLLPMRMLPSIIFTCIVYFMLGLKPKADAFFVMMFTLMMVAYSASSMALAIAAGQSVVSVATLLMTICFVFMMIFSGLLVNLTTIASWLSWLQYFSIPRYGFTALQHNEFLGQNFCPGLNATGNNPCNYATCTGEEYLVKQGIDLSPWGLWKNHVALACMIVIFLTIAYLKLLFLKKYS

[7] = target: T1, ATP-dependent translocase ABCB1; assay: Inhibition of P-gp (unknown origin) expressed in MDCK-MDR1 cells assessed as increase in calcein-AM accumulation incubated for 30 mins by calcein-AM dye based fluorescence assay; format: cell-based
P-gp (MDR1, ABCB1) = P-gp (MDR1, ABCB1) (Homo sapiens, UniProt P08183); assay: Inhibition of MDR1 (unknown origin) expressed in MDCK-MDR1 cells assessed as decrease in ATP consumption at 10 uM incubated for 2 hrs by ATPlite luminescence assay relative to control; format: cell-based; conditions: MDCK-MDR1 cells expressing MDR1
Sequence of P-gp (MDR1, ABCB1) (P08183 whole entry): as the sequence (P08183 whole entry) above

Compound | half-life at 1 µM [1] [h] | inhibition (INH) [2] | Alpha max [3] | half-life at 1 µM [4] [h] | IC50 [5] [nM] | EC50 [6] [nM] | EC50 [7] [nM] | inhibition at 2 h, 10 µM (P-gp (MDR1, ABCB1)) [%]
COc1cc(/C=C/C(=O)OCCCCCCCN(C)C[C@H](C)COC(=O)c2cc(OC)c(OC)c(OC)c2)cc(OC)c1OC | ≥ 4 | Not Active | 0.7 | ≥ 4 | 130 | 2500 | 550 | 
COc1cc(/C=C/C(=O)OC[C@H](C)CN(C)CCCCCCCOC(=O)c2c3ccccc3cc3ccccc23)cc(OC)c1OC | ≥ 4 | Not Active | 0.65 | ≥ 4 | 970 | 6400 | 1400 | 
COc1cc(/C=C/C(=O)OCCCN(C)C[C@@H](C)COC(=O)c2c3ccccc3cc3ccccc23)cc(OC)c1OC | ≥ 4 | Not Active | 0.8 | ≥ 4 | 170 | 6800 | 960 | 
COc1cc(/C=C/C(=O)OCCCCCCCN(C)C[C@@H](C)COC(=O)c2cc(OC)c(OC)c(OC)c2)cc(OC)c1OC | ≥ 4 | Not Active | 0.83 | ≥ 4 | 120 | 4300 | 650 | 
COc1cc(/C=C/C(=O)OCCCCCN(C)C[C@@H](C)COC(=O)c2c3ccccc3cc3ccccc23)cc(OC)c1OC | ≥ 4 | Not Active | 0.89 | ≥ 4 | 230 | 4600 | 810 | 
COc1cc(/C=C/C(=O)OC[C@H](C)CN(C)CCCCCCCOC(=O)c2cc(OC)c(OC)c(OC)c2)cc(OC)c1OC | 1.23 | Not Active | 0.81 | ≥ 4 | 590 | 4700 | 820 | 
COc1cc(/C=C/C(=O)OCCCCCN(C)C[C@H](C)COC(=O)c2c3ccccc3cc3ccccc23)cc(OC)c1OC | ≥ 4 | Not Active | 0.75 | ≥ 4 | 80 | 4600 | 760 | 
COc1cc(/C=C/C(=O)OC[C@H](C)CN(C)CCCCCOC(=O)c2c3ccccc3cc3ccccc23)cc(OC)c1OC | ≥ 4 | Not Active | 0.88 | ≥ 4 | 80 | 2300 | 720 | 
COc1cc(/C=C/C(=O)OC[C@@H](C)CN(C)CCCCCOC(=O)c2c3ccccc3cc3ccccc23)cc(OC)c1OC | ≥ 4 | Not Active | 0.79 | ≥ 4 | 30 | 4700 | 690 | 

Further lines, results first:

half-life at 1 µM [1] [h] | inhibition (INH) [2] | Alpha max [3] | half-life at 1 µM [4] [h] | IC50 [5] [nM] | EC50 [6] [nM] | EC50 [7] [nM] | inhibition at 2 h, 10 µM (P-gp (MDR1, ABCB1)) [%] | Compound
≥ 4 | Not Active | 0.93 | ≥ 4 | 200 | 6200 | 990 |  | COc1cc(/C=C/C(=O)OCCCCCCCN(C)C[C@@H](C)COC(=O)c2c3ccccc3cc3ccccc23)cc(OC)c1OC
1.95 | Not Active | 0.99 | ≥ 4 | 140 | 33500 | 710 |  | COc1cc(/C=C/C(=O)OC[C@H](C)CN(C)CCCOC(=O)c2cc(OC)c(OC)c(OC)c2)cc(OC)c1OC
≥ 4 | Not Active | 0.8 | ≥ 4 | 890 | 5600 | 930 |  | COc1cc(/C=C/C(=O)OC[C@@H](C)CN(C)CCCCCCCOC(=O)c2c3ccccc3cc3ccccc23)cc(OC)c1OC
≥ 4 | Not Active | 0.99 | ≥ 4 | 80 | 5900 | 950 |  | COc1cc(/C=C/C(=O)OC[C@H](C)CN(C)CCCOC(=O)c2c3ccccc3cc3ccccc23)cc(OC)c1OC
≥ 4 | Not Active | 0.79 | ≥ 4 | 180 | 2300 | 910 |  | COc1cc(/C=C/C(=O)OC[C@@H](C)CN(C)CCCOC(=O)c2c3ccccc3cc3ccccc23)cc(OC)c1OC
≥ 4 | Not Active | 0.99 | ≥ 4 | 40 | 11000 | 910 |  | COc1cc(/C=C/C(=O)OCCCN(C)C[C@H](C)COC(=O)c2c3ccccc3cc3ccccc23)cc(OC)c1OC
≥ 4 | Not Active | 0.75 | ≥ 4 | 240 | 8100 | 110 |  | COc1cc(/C=C/C(=O)OCCCCCN(C)C[C@H](C)COC(=O)c2cc(OC)c(OC)c(OC)c2)cc(OC)c1OC
0.3 | Not Active | 0.99 | ≥ 4 | 80 | 4200 | 1100 |  | COc1cc(/C=C/C(=O)OC[C@@H](C)CN(C)CCCCCOC(=O)c2cc(OC)c(OC)c(OC)c2)cc(OC)c1OC
0.5 | Not Active | 0.74 | ≥ 4 | 380 | 2300 | 320 |  | COc1cc(/C=C/C(=O)OC[C@@H](C)CN(C)CCCCCCCOC(=O)c2cc(OC)c(OC)c(OC)c2)cc(OC)c1OC
≥ 4 | Not Active | 0.99 | ≥ 4 | 80 | 7200 | 1040 |  | COc1cc(/C=C/C(=O)OCCCCCCCN(C)C[C@H](C)COC(=O)c2c3ccccc3cc3ccccc23)cc(OC)c1OC
0.483 |  | 0.75 | ≥ 4 | 90 | 3700 | 1380 | 20 | COc1cc(/C=C/C(=O)OC[C@@H](C)CN(C)CCCOC(=O)c2cc(OC)c(OC)c(OC)c2)cc(OC)c1OC
0.9 | Not Active | 0.99 | ≥ 4 | 110 | 9500 | 73 |  | COc1cc(/C=C/C(=O)OCCCN(C)C[C@@H](C)COC(=O)c2cc(OC)c(OC)c(OC)c2)cc(OC)c1OC
